Assay results published in publication PMC6242712 (ChemMedChem, 2018).
Read-outs that look alike come from different tables or passages of the source. One block for each compound: values may come before it.

Key:
U87MG cells [1] = test: MTT growth inhibition assay, U87MG; conditions: for Effect on cell growth: in words; for IC50: read-out: IC50, cytotoxicity U87MG
PDI [2] = conditions: reversible PDI modulator; cited from earlier work
PDI [3] = target: T1, PDI (Homo sapiens, UniProt P07237); test: PDI-catalyzed insulin reduction; format: biochemical
U118MG cells [4] = test: MTT growth inhibition assay, U118MG; conditions: Homo sapiens, U-118-MG, 72 h, read-out: IC50, cytotoxicity U118MG
A172 cells [5] = test: MTT growth inhibition assay, A172; conditions: Homo sapiens, A 172, 72 h, read-out: IC50, cytotoxicity A172
NU04 cells [6] = test: MTT growth inhibition assay, NU04; conditions: Homo sapiens, 72 h, read-out: IC50, cytotoxicity NU04
U87MG cells [7] = test: ROS detection assay; format: cell-based, human; conditions: 5 μM, 24 hours; comparable to 100 μM hydrogen peroxide
Outline: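 Trypsinized U87MG cells were loaded in suspension with 20 μM H2DCFDA for 30 min at 37 °C, washed, plated at 20,000 cells/well, rested 30 min, then treated. Fluorescence (493/523 nm) was read at 4, 6 and 24 h. Hydrogen peroxide (500, 100, 20 μM) served as reference. Means ± standard deviation of three independent experiments.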

GSTO1 = target: T2, GSTO1 (Homo sapiens, UniProt P78417); test: DARTS assay in U87MG cell lysates, GSTO1; format: binding; conditions: 100 μM compound, U87MG lysate
T2 sequence (P78417 1-241): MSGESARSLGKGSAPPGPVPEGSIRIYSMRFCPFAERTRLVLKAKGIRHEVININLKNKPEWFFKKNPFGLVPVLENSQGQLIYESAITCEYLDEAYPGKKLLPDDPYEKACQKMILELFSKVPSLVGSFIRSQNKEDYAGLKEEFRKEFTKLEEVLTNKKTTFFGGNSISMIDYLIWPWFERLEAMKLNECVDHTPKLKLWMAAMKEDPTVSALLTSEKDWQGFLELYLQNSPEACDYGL
Outline: (§1)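 U87MG cells at 80–85% confluence were lysed on ice for 10 min (150 mM NaCl, 1% NP-40, 0.5% deoxycholate, 50 mM Tris pH 8.0) and cleared at 18,000 × g. Lysate (5 mg/ml) was incubated with 100 μM test compound or DMSO for 30 min at RT. Pronase (0, 0.005, 0.01, 0.02 μg/μL) was added for 30 min at RT and stopped with protease inhibitors on ice. 20 μg protein was Western blotted; three independent experiments.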

PDI [8] = target: T1, PDI; test: DARTS assay in U87MG cell lysates, PDI; format: binding; conditions: 100 μM compound, U87MG lysate
Outline: as §1

U87MG cells [9] = test: Western blot of protein expression; format: cell-based, human; conditions: 24-hour treatment
Outline: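 U87MG cells were treated with test compound (1 or 2 μM) or vehicle for 24 h. 50 μg protein on 10% gels (12% for LC3B, DDIT3), transferred to PVDF. GAPDH loading control; triplicate experiments.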

U87MG cells [10] = test: Bru-seq nascent RNA sequencing; format: cell-based, human; conditions: 1 μM, 4 hours
Outline: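 U87MG cells plated on day 1, given fresh medium on day 5, then exposed to test compound (1 μM) or DMSO for 4 h. Bromouridine (2 mM final) labelled nascent RNA during the last 30 min. Total RNA was isolated in TRIzol, and BrU-RNA was isolated, sequenced and mapped. Genes >300 bp with mean RPKM >0.5 (7,770 genes) were ranked by fold change vs DMSO.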

PDI [11] = target: T1, PDI; test: Cellular thermal shift assay; format: cell-based; conditions: U87MG cells, 2 hours
Outline: (§2)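 U87MG cells (2 × 10^6 per 100 mm dish) were attached overnight, then treated with test compound (0.5, 1.0 or 2.0 μM) or DMSO for 2 h at 37 °C, 5% CO2. Cells were trypsinized, washed in DPBS and aliquoted. Aliquots were heated at set temperatures for 3 min, held 3 min at room temperature and freeze-thawed twice. Cleared supernatants were run on 10% SDS-PAGE and Western blotted.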

GRP78 [12] = target: T3, GRP78 (Homo sapiens, UniProt P11021); test: Cellular thermal shift assay; format: cell-based; conditions: U87MG cells, 2 hours
Outline: as §2

U87MG cells [13] = test: MTT cell viability with or without deferoxamine; format: cell-based; conditions: Homo sapiens, U-87 MG, 12 h, read-out: IC50, cell viability, used alone
[14] = target: T4, glutathione-transferase Omega 1 (GSTO1) (Homo sapiens, UniProt P78417); test: Cellular thermal shift assay; format: cell-based; conditions: U87MG cells, 2 hours
T4 sequence (P78417 1-241): T2 sequence (P78417 1-241)
Outline: as §2

glioblastoma cells = test: MTT growth inhibition of 35G8 combined with Z-VAD-FMK, necrostatin-1 or NAC; format: cell-based, human
GRP78 [15] = target: T3, GRP78; test: DARTS assay in U87MG cell lysates, GRP78; format: binding; conditions: 100 μM compound, U87MG lysate
Outline: as §1

NU04 cells [16] = system: NU04 cells
U118MG cells [17] = system: U118MG cells
A172 cells [18] = system: A172 cells
U87MG cells [19] = system: U87MG cells

T1 sequence (P07237 18-508): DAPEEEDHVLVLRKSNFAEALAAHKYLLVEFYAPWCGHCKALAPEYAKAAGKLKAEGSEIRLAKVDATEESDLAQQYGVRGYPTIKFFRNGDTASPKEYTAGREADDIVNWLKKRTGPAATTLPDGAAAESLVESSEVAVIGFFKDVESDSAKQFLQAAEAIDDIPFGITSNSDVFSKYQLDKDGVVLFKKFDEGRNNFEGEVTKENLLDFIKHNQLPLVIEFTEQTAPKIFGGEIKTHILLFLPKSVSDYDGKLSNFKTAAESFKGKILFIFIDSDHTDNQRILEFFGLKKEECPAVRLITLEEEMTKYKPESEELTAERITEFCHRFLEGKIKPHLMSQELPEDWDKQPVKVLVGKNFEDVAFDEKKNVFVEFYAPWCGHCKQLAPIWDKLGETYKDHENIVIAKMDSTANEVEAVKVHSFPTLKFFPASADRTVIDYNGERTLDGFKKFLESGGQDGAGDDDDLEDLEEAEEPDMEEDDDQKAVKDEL
T3 sequence (P11021 19-654): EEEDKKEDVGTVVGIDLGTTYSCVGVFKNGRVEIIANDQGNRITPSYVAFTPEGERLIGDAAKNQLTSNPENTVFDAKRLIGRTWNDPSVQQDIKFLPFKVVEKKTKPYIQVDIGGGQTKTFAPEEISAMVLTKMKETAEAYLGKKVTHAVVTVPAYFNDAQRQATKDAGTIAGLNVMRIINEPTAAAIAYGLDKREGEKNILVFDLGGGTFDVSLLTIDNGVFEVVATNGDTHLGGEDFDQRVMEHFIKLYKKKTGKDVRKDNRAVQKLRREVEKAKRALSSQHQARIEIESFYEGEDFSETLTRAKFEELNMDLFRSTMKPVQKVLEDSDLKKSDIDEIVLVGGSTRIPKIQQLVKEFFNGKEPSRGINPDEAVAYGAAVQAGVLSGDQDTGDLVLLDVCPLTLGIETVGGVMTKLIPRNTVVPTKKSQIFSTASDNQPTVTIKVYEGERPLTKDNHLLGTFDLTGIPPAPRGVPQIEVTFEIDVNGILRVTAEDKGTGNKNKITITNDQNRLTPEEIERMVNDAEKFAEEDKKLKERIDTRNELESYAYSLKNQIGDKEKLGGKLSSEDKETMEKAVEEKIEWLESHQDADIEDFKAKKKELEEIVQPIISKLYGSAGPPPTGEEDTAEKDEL

Compound: Cc1nn(C)c2nc(=O)n(C)c(=O)c-2[n+]1[O-] [NC79]
Effect on cell growth (U87MG cells [1]; MTT): little effect on cell growth
IC50 (U87MG cells [1]; MTT, 72 hours): > 100000 nM

Compound: O=C(C1CC1)N1CCN(Cn2sc3ccccc3c2=O)CC1 [LOC14]
EC50 (PDI [2]): 500 nM

Compound: Cn1nc(Cc2ccccc2)nc2c(=O)n(C)c(=O)nc1-2 [Compound 4c, 3-Benzyl-1,6-dimethylpyrimido[5,4-e][1,2,4]triazine-5,7(1H,6H)-dione]
IC50 (PDI [3]): 330 ± 40 nM
IC50 (U118MG cells [4]): 24000 ± 7400 nM
IC50 (A172 cells [5]): 8200 ± 2500 nM
IC50 (U87MG cells [1]; Homo sapiens, U-87 MG, 72 h): 12700 ± 3700 nM
IC50 (NU04 cells [6]): > 30000 nM

Compound: COc1cccc(-c2nc3c(=O)n(C)c(=O)nc-3n(C)n2)c1 [Compound 4e, 3-(3-Methoxyphenyl)-1,6-dimethylpyrimido[5,4-e][1,2,4]triazine-5,7(1H,6H)-dione]
IC50 (PDI [3]): 320 ± 10 nM
IC50 (U118MG cells [4]): 2400 ± 600 nM
IC50 (A172 cells [5]): 1500 ± 100 nM
IC50 (U87MG cells [1]; Homo sapiens, U-87 MG, 72 h): 1100 ± 200 nM
IC50 (NU04 cells [6]): 760 ± 220 nM

Compound: Cn1nc(-c2ccccc2)nc2c(=O)n(C)c(=O)nc1-2 [Compound 4b, 1,6-Dimethyl-3-phenylpyrimido[5,4-e][1,2,4]triazine-5,7(1H,6H)-dione]
IC50 (PDI [3]): 390 ± 30 nM
IC50 (U118MG cells [4]): 4600 ± 500 nM
IC50 (A172 cells [5]): 1800 ± 400 nM
IC50 (U87MG cells [1]; Homo sapiens, U-87 MG, 72 h): 3000 ± 300 nM
IC50 (NU04 cells [6]): 3700 ± 1200 nM

Compound: Cc1nc2c(=O)n(C)c(=O)nc-2n(C)n1 [Compound 35G8, 1,3,6-Trimethylpyrimido[5,4-e][1,2,4]triazine-5,7(1H,6H)-dione]
IC50 (PDI [3]): 170 ± 10 nM
ROS induction (U87MG cells [7]): maximal ROS induction
IC50 (U118MG cells [4]): 3900 ± 100 nM
Effect on degradation of GSTO1 (DARTS) (GSTO1): no effect
Protection of PDI from pronase proteolysis (DARTS) (PDI [8]): protected
IC50 (A172 cells [5]): 2000 ± 600 nM
Cleaved LC3B expression (U87MG cells [9]; 2 μM): increased significantly
DDIT3 protein expression (U87MG cells [9]; 2 μM): increased
Expression of ATG3, ATG5, ATG7 and beclin 1 (U87MG cells [9]; 2 μM): did not change
GRP78 (HSPA5) protein expression (U87MG cells [9]; 2 μM): increased
HMOX1 protein expression (U87MG cells [9]; 1 or 2 μM): parallel increases
SLC7A11 protein expression (U87MG cells [9]; 1 or 2 μM): parallel increases
CHAC1 transcription (U87MG cells [10]): 46 fold increase
DDIT3 transcription (U87MG cells [10]): 4 fold increase
EGR1 transcription (U87MG cells [10]): −5.65 fold change
HSPA5 transcription (U87MG cells [10]): 8 fold increase
IRS2 transcription (U87MG cells [10]): 12 fold increase
ITGA3 transcription (U87MG cells [10]): −3.89 fold change
TMEM74 transcription (U87MG cells [10]): 28 fold increase
TRIB3 transcription (U87MG cells [10]): 23 fold increase
TXN expression (U87MG cells [10]): 2 fold increase
TXNIP expression (U87MG cells [10]): 7.4 fold decrease
TXNIP transcription (U87MG cells [10]): −7.40 fold change
TXNRD1 expression (U87MG cells [10]): 9 fold increase
Effect on thermal stability of PDI (CETSA) (PDI [11]): destabilized
Effect on thermal stability of GRP78 (CETSA) (GRP78 [12]): little effect
IC50 (U87MG cells [13]): 2200 ± 700 nM
IC50 (U87MG cells [1]; Homo sapiens, U-87 MG, 72 h): 1100 ± 200 nM
Effect on thermal stability of GSTO1 (CETSA) [14]: stabilize
IC50 (NU04 cells [6]): 800 ± 200 nM
Effect of N-acetyl-cysteine (NAC) on cytotoxicity of 35G8 (glioblastoma cells; NAC added at the same time as 35G8): did not affect
Protection from 35G8-induced cell death by necrostatin-1 pretreatment (glioblastoma cells; Necrostatin-1 added 1 hour prior to 35G8): did not protect
Protection from 35G8-induced cell death by Z-VAD-FMK pretreatment (glioblastoma cells; Z-VAD-FMK added 1 hour prior to 35G8): did not protect
Effect on degradation of GRP78 (DARTS) (GRP78 [15]): no effect

IC50 (NU04 cells [16]): 400 ± 100 nM
IC50 (U118MG cells [17]): 280 ± 40 nM
IC50 (A172 cells [18]): 120 ± 100 nM
Effect on degradation of GSTO1 (DARTS) (GSTO1): no effect
Protection of PDI from pronase proteolysis (DARTS) (PDI [8]): protected
Effect on degradation of GRP78 (DARTS) (GRP78 [15]): no effect
IC50 (U87MG cells [19]): 130 ± 70 nM
Compound: PACMA31

Compound: Cn1ncnc2c(=O)n(C)c(=O)nc1-2 [NC72]
IC50 (U87MG cells [1]; MTT, 72 hours): 500 ± 100 nM

Compound: Cn1c(=O)[nH]c2nncnc2c1=O [NC75]
Effect on cell growth (U87MG cells [1]; MTT): little effect on cell growth
IC50 (U87MG cells [1]; MTT, 72 hours): > 100000 nM

IC50 (PDI [3]): 420 ± 70 nM
Compound: COc1ccc(-c2nn(C)c3nc(=O)n(C)c(=O)c-3[n+]2[O-])cc1 [Compound 5d, 3-(4-Methoxyphenyl)-1,6-dimethyl-5,7-dioxo-1,5,6,7-tetrahydropyrimido[5,4-e][1,2,4]triazine 4-oxide]
IC50 (U118MG cells [4]): 4300 ± 100 nM
IC50 (A172 cells [5]): 1700 ± 100 nM
IC50 (U87MG cells [1]; Homo sapiens, U-87 MG, 72 h): 1900 ± 700 nM
IC50 (NU04 cells [6]): 1500 ± 700 nM

IC50 (PDI [3]): 360 ± 50 nM
Compound: COc1ccc(-c2nc3c(=O)n(C)c(=O)nc-3n(C)n2)cc1 [Compound 4d, 3-(4-Methoxyphenyl)-1,6-dimethylpyrimido[5,4-e][1,2,4]triazine-5,7(1H,6H)-dione]
IC50 (U118MG cells [4]): 3900 ± 600 nM
IC50 (A172 cells [5]): 1500 ± 400 nM
IC50 (U87MG cells [1]; Homo sapiens, U-87 MG, 72 h): 1200 ± 200 nM
IC50 (NU04 cells [6]): 860 ± 40 nM

IC50 (PDI [3]): 240 ± 40 nM
Compound: Cn1nc(-c2ccc([N+](=O)[O-])cc2)nc2c(=O)n(C)c(=O)nc1-2 [Compound 4f, 1,6-Dimethyl-3-(4-nitrophenyl)pyrimido[5,4-e][1,2,4]triazine-5,7(1H,6H)-dione]
IC50 (U118MG cells [4]): 6200 ± 1600 nM
IC50 (A172 cells [5]): 1100 ± 200 nM
IC50 (U87MG cells [1]; Homo sapiens, U-87 MG, 72 h): 1800 ± 700 nM
IC50 (NU04 cells [6]): 4900 ± 1200 nM
